{"source": "ChEMBL document CHEMBL3244264", "about": "“Anticandidal activity of 5-fluorocytosine-peptide conjugates” (J Med Chem, 1979)", "key": {"Saccharomyces cerevisiae": {"system": "Saccharomyces cerevisiae", "experiment": "Antiyeast activity against Saccharomyces cerevisiae 9763 assessed as total inhibition of fungal growth after 24 to 48 hrs by microdilution-colorimetric method", "type": "functional", "summary_of_the_method": "(§1)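 Microdilution in yeast nitrogen base (0.67%) with 3% dextrose and 0.004% bromothymol blue, pH 7.2, filter-sterilized; twofold serial dilutions 1.28 mg/mL to 0.04 μg/mL. Overnight culture resuspended to about 2×10^6 cells/mL, 50-μL drop per well; organism-free and drug-free control wells. 48 h at 37 °C, read at 24 and 48 h. MIC is the lowest concentration with no blue-to-yellow/light green change; values normalized to molar equivalents of 5-FC.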"}, "Candida albicans [1]": {"system": "Candida albicans", "experiment": "Antiyeast activity against Candida albicans clinical isolate 1-V assessed as total inhibition of fungal growth after 24 to 48 hrs by microdilution-colorimetric method", "type": "functional", "summary_of_the_method": "as §1"}, "Candida albicans [2]": {"system": "Candida albicans", "experiment": "Antiyeast activity against Candida albicans WD 18-4 assessed as total inhibition of fungal growth after 24 to 48 hrs by microdilution-colorimetric method", "type": "functional", "summary_of_the_method": "as §1"}, "Pichia kudriavzevii": {"system": "Pichia kudriavzevii", "experiment": "Antiyeast activity against Candida krusei 1-T assessed as total inhibition of fungal growth after 24 to 48 hrs by microdilution-colorimetric method", "type": "functional", "summary_of_the_method": "as §1"}, "[3]": {"experiment": "Chemical stability of the compound in solutions of organism-free yeast nitrogen base assessed as half life at 50 uM at 37 degC by UV absorbance analysis", "type": "physicochemical", "conditions": "organism-free yeast nitrogen base solution", "summary_of_the_method": "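Organism-free yeast nitrogen base (0.67%) with 3% dextrose, pH 7.2 (KOH), held at 37 °C in thermostatted cells. Compound in Me2SO added to a final concentration of ca. 5×10^-5 M. Hydrolysis followed as the fall in absorbance at 305 nm over time, first-order fit. Slower compounds (t1/2 > 5 h) were incubated separately and aliquots read at intervals.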"}}, "note": "Starred links: 1 amine or outer side, 2 acyl side, 3 side chain; linkers in the order of their positions; H or OH if unused. Residues, ends and D or L forms follow the SMILES beside them. *: point of attachment. Suc = O=C(CCC(=O)[*:2])[*:1]; OBn = c1ccc(CO*)cc1"}
{"smiles": "CC(C)C[C@H](NC(=O)[C@H](C)NC(=O)CCC(=O)O)C(=O)OCc1ccccc1", "note": "(Suc-Ala-Leu-OBn)", "values": [{"measurement": "MIC", "setting": "Saccharomyces cerevisiae", "result": 160, "unit": "µg/mL"}, {"measurement": "MIC", "setting": "Candida albicans [1]", "result": 80, "unit": "µg/mL"}, {"measurement": "MIC", "setting": "Candida albicans [2]", "result": "> 20", "unit": "µg/mL"}, {"measurement": "MIC", "setting": "Pichia kudriavzevii", "result": 320, "unit": "µg/mL"}]}
{"smiles": "Nc1nc(=O)[nH]cc1F", "note": "[FLUCYTOSINE]", "values": [{"measurement": "MIC", "setting": "Saccharomyces cerevisiae", "result": 0.31, "unit": "µg/mL"}, {"measurement": "MIC", "setting": "Candida albicans [1]", "result": 0.31, "unit": "µg/mL"}, {"measurement": "MIC", "setting": "Candida albicans [2]", "result": 5, "unit": "µg/mL"}, {"measurement": "MIC", "setting": "Pichia kudriavzevii", "result": 5, "unit": "µg/mL"}]}
{"smiles": "C[C@H](NC(=O)OC(C)(C)C)C(=O)NCC(=O)Nc1nc(=O)[nH]cc1F", "values": [{"measurement": "MIC", "setting": "Saccharomyces cerevisiae", "result": 0.62, "unit": "µg/mL"}, {"measurement": "MIC", "setting": "Candida albicans [1]", "result": 0.62, "unit": "µg/mL"}, {"measurement": "MIC", "setting": "Candida albicans [2]", "result": 1.25, "unit": "µg/mL"}, {"measurement": "MIC", "setting": "Pichia kudriavzevii", "result": 20, "unit": "µg/mL"}, {"measurement": "half-life at 50 µM", "setting": "[3]", "result": 138, "unit": "min"}]}
{"smiles": "CC(C)C[C@H](NC(=O)CCC(=O)O)C(=O)N[C@@H](CC(C)C)C(=O)OCc1ccccc1", "values": [{"measurement": "MIC", "setting": "Saccharomyces cerevisiae", "result": 80, "unit": "µg/mL"}, {"measurement": "MIC", "setting": "Candida albicans [1]", "result": 80, "unit": "µg/mL"}, {"measurement": "MIC", "setting": "Candida albicans [2]", "result": "> 20", "unit": "µg/mL"}, {"measurement": "MIC", "setting": "Pichia kudriavzevii", "result": 320, "unit": "µg/mL"}]}
{"smiles": "O=c1[nH]cc(F)c(=O)[nH]1", "note": "[FLUOROURACIL]", "values": [{"measurement": "MIC", "setting": "Saccharomyces cerevisiae", "result": 1.25, "unit": "µg/mL"}, {"measurement": "MIC", "setting": "Candida albicans [1]", "result": 2.5, "unit": "µg/mL"}, {"measurement": "MIC", "setting": "Candida albicans [2]", "result": "> 20", "unit": "µg/mL"}, {"measurement": "MIC", "setting": "Pichia kudriavzevii", "result": 2.5, "unit": "µg/mL"}]}
{"smiles": "CC(C)C[C@H](NC(=O)[C@H](C)NC(=O)CCC(=O)Nc1nc(=O)[nH]cc1F)C(=O)O", "values": [{"measurement": "MIC", "setting": "Saccharomyces cerevisiae", "result": 0.31, "unit": "µg/mL"}, {"measurement": "MIC", "setting": "Candida albicans [1]", "result": 0.31, "unit": "µg/mL"}, {"measurement": "MIC", "setting": "Candida albicans [2]", "result": 5, "unit": "µg/mL"}, {"measurement": "MIC", "setting": "Pichia kudriavzevii", "result": 10, "unit": "µg/mL"}, {"measurement": "half-life at 50 µM", "setting": "[3]", "result": 102, "unit": "min"}]}
{"smiles": "CC(C)C[C@H](NC(=O)[C@H](C)NC(=O)CCC(=O)Nc1nc(=O)[nH]cc1F)C(=O)OCc1ccccc1", "values": [{"measurement": "MIC", "setting": "Saccharomyces cerevisiae", "result": 0.31, "unit": "µg/mL"}, {"measurement": "MIC", "setting": "Candida albicans [1]", "result": 0.62, "unit": "µg/mL"}, {"measurement": "MIC", "setting": "Candida albicans [2]", "result": 5, "unit": "µg/mL"}, {"measurement": "MIC", "setting": "Pichia kudriavzevii", "result": 20, "unit": "µg/mL"}, {"measurement": "half-life at 50 µM", "setting": "[3]", "result": 66, "unit": "min"}]}
{"smiles": "CC(C)(C)OC(=O)N[C@@H](CCC(=O)Nc1nc(=O)[nH]cc1F)C(=O)OCc1ccccc1", "values": [{"measurement": "MIC", "setting": "Saccharomyces cerevisiae", "result": 1.25, "unit": "µg/mL"}, {"measurement": "MIC", "setting": "Candida albicans [1]", "result": 2.5, "unit": "µg/mL"}, {"measurement": "MIC", "setting": "Candida albicans [2]", "result": 2.5, "unit": "µg/mL"}, {"measurement": "MIC", "setting": "Pichia kudriavzevii", "result": 20, "unit": "µg/mL"}, {"measurement": "half-life at 50 µM", "setting": "[3]", "result": 600, "unit": "min"}]}
{"smiles": "O=C(O)CCC(=O)O", "note": "[SUCCINIC ACID]", "values": [{"measurement": "MIC", "setting": "Saccharomyces cerevisiae", "result": 640, "unit": "µg/mL"}, {"measurement": "MIC", "setting": "Candida albicans [1]", "result": 320, "unit": "µg/mL"}, {"measurement": "MIC", "setting": "Candida albicans [2]", "result": "> 20", "unit": "µg/mL"}, {"measurement": "MIC", "setting": "Pichia kudriavzevii", "result": 320, "unit": "µg/mL"}]}
{"smiles": "O=C(O)CCC(=O)NCC(=O)NCC(=O)OCc1ccccc1", "note": "(Suc-Gly-Gly-OBn)", "values": [{"measurement": "MIC", "setting": "Saccharomyces cerevisiae", "result": 320, "unit": "µg/mL"}, {"measurement": "MIC", "setting": "Candida albicans [1]", "result": 320, "unit": "µg/mL"}, {"measurement": "MIC", "setting": "Candida albicans [2]", "result": "> 20", "unit": "µg/mL"}, {"measurement": "MIC", "setting": "Pichia kudriavzevii", "result": 320, "unit": "µg/mL"}]}
{"smiles": "CC(C)C[C@H](NC(=O)CCC(=O)Nc1nc(=O)[nH]cc1F)C(=O)N[C@@H](CC(C)C)C(=O)OCc1ccccc1", "values": [{"measurement": "MIC", "setting": "Saccharomyces cerevisiae", "result": 0.31, "unit": "µg/mL"}, {"measurement": "MIC", "setting": "Candida albicans [1]", "result": 0.62, "unit": "µg/mL"}, {"measurement": "MIC", "setting": "Candida albicans [2]", "result": 2.5, "unit": "µg/mL"}, {"measurement": "MIC", "setting": "Pichia kudriavzevii", "result": 20, "unit": "µg/mL"}]}
{"smiles": "CC(=O)Nc1nc(O)ncc1F", "values": [{"measurement": "MIC", "setting": "Saccharomyces cerevisiae", "result": 0.31, "unit": "µg/mL"}, {"measurement": "MIC", "setting": "Candida albicans [1]", "result": 2.5, "unit": "µg/mL"}, {"measurement": "MIC", "setting": "Candida albicans [2]", "result": 5, "unit": "µg/mL"}, {"measurement": "MIC", "setting": "Pichia kudriavzevii", "result": 40, "unit": "µg/mL"}, {"measurement": "half-life at 50 µM", "setting": "[3]", "result": 1060, "unit": "min"}]}
{"smiles": "O=C(CNC(=O)OCc1ccccc1)Nc1nc(=O)[nH]cc1F", "values": [{"measurement": "MIC", "setting": "Saccharomyces cerevisiae", "result": 0.31, "unit": "µg/mL"}, {"measurement": "MIC", "setting": "Candida albicans [1]", "result": 0.62, "unit": "µg/mL"}, {"measurement": "MIC", "setting": "Candida albicans [2]", "result": 2.5, "unit": "µg/mL"}, {"measurement": "MIC", "setting": "Pichia kudriavzevii", "result": 10, "unit": "µg/mL"}]}
{"smiles": "O=C(CCC(=O)Nc1nc(=O)[nH]cc1F)NCC(=O)NCC(=O)OCc1ccccc1", "values": [{"measurement": "MIC", "setting": "Saccharomyces cerevisiae", "result": 0.62, "unit": "µg/mL"}, {"measurement": "MIC", "setting": "Candida albicans [1]", "result": 0.62, "unit": "µg/mL"}, {"measurement": "MIC", "setting": "Candida albicans [2]", "result": 5, "unit": "µg/mL"}, {"measurement": "MIC", "setting": "Pichia kudriavzevii", "result": 20, "unit": "µg/mL"}, {"measurement": "half-life at 50 µM", "setting": "[3]", "result": 18, "unit": "min"}]}
{"smiles": "CC(C)C[C@H](NC(=O)[C@H](CC(C)C)NC(=O)CCC(=O)Nc1nc(=O)[nH]cc1F)C(=O)O", "values": [{"measurement": "MIC", "setting": "Saccharomyces cerevisiae", "result": 0.31, "unit": "µg/mL"}, {"measurement": "MIC", "setting": "Candida albicans [1]", "result": 0.31, "unit": "µg/mL"}, {"measurement": "MIC", "setting": "Candida albicans [2]", "result": 5, "unit": "µg/mL"}, {"measurement": "MIC", "setting": "Pichia kudriavzevii", "result": 10, "unit": "µg/mL"}, {"measurement": "half-life at 50 µM", "setting": "[3]", "result": 174, "unit": "min"}]}
